Calls of active or inactive are those of the source. The calls are words filed in the database; no cut-off is given here.
Key:
[1] = target: T1, Neuronal acetylcholine receptor; alpha4/beta2 (Rattus norvegicus, UniProt P09483+P12390); assay: (§1) Displacement of [3H]cytisine from alpha-4-beta-2 nAChR in rat brain membrane; assay type: cell membranes
Method in brief: (§2)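 Competition binding against [3H]cytisine on rat brain membranes at a contract lab, following a published nicotinic binding protocol. Affinity reported as Ki.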

[2] = Metabolic stability in human liver; assay type: ADME, tissue-based
Method in brief: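 In vitro incubation with human liver homogenate; metabolic stability expressed as half-life (t1/2, min).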

[3] = target: T2, Neuronal acetylcholine receptor; alpha4/beta2 (Rattus norvegicus) (UniProt P09483+P12390); assay: as §1; assay type: cell membranes; method in brief: as §2
[4] = target: T2, Neuronal acetylcholine receptor; alpha4/beta2 (Rattus norvegicus); assay: Agonist activity at alpha4beta2 nAChR in rat striatal membranes assessed as effect on [3H]dopamine release; assay type: functional; conditions: Striatum, Slice, in the assay text read “striatal slices” for “striatal membranes”
Method in brief: (§3)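 Rat striatal slices were used for [3H]dopamine release. Test compound was added with the K+ pulse for 5 min, at 10 nM (t = 50 min) and 1 µM (t = 90 min). […] In parallel runs, mecamylamine (0.1 µM) or DHβE (1 µM) sensitivity was read as percent inhibition of evoked release.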

[5] = target: T1, Neuronal acetylcholine receptor; alpha4/beta2; assay: Displacement of [3H]L-nicotine from alpha-4-beta-2 nAChR in rat cerebral cortex; assay type: tissue-based
[6] = target: T2, Neuronal acetylcholine receptor; alpha4/beta2 (Rattus norvegicus); assay: Antagonist activity at alpha-4-beta-2 nAChR in rat striatal slices assessed as blockade of nicotine-induced [3H]dopamine release at 10 uM; set-up: scale not given: the % may be the effect or the level left; conditions: Striatum, Slice
[7] = Drug level in po dosed rat plasma; assay type: ADME, organism-based; set-up: route oral
Method in brief: (§4)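 Rats dosed orally; drug concentrations at Cmax measured in brain tissue (ng/g) and in plasma (ng/ml).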

[8] = Drug level in po dosed rat brain; assay type: ADME, organism-based; set-up: route oral; method in brief: as §4
[9] = Oral bioavailability in rat; assay type: ADME, organism-based; conditions: in vivo
Method in brief: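 Rat pharmacokinetic study with both intravenous and oral dosing; oral bioavailability (%) derived by comparing the two routes.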

[10] = Ratio of drug level in brain to plasma in po dosed rat; assay type: ADME, organism-based
Method in brief: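 Rat iv/po pharmacokinetic study. Drug levels were measured in brain (ng/g) and plasma (ng/ml) after oral administration, and the brain-plasma ratio was derived from them.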

[11] = target: T2, Neuronal acetylcholine receptor; alpha4/beta2 (Rattus norvegicus); assay: Agonist activity at alpha-4-beta-2 nAChR in rat striatal membranes assessed as effect on [3H]dopamine release relative to nicotine; assay type: functional; conditions: Striatum, Slice, in the assay text read “striatal slices” for “striatal membranes”; method in brief: as §3

T1 sequence (P09483 whole entry): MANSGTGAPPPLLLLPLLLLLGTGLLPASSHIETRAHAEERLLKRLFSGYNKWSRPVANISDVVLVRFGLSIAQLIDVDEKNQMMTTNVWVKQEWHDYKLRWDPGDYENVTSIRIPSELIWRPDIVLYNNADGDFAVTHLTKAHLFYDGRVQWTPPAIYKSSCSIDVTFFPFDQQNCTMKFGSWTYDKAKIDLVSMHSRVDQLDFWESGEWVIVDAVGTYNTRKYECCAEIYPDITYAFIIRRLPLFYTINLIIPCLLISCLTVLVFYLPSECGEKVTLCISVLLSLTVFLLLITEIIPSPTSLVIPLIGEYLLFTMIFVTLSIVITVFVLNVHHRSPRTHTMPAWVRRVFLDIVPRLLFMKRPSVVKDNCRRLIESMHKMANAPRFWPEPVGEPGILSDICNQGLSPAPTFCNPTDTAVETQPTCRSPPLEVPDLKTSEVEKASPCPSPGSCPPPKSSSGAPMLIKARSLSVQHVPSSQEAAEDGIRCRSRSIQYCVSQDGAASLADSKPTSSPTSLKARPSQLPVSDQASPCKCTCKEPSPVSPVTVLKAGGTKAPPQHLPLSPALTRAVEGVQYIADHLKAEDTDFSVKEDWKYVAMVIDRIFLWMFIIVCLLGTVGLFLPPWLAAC
T1 sequence (P12390 whole entry): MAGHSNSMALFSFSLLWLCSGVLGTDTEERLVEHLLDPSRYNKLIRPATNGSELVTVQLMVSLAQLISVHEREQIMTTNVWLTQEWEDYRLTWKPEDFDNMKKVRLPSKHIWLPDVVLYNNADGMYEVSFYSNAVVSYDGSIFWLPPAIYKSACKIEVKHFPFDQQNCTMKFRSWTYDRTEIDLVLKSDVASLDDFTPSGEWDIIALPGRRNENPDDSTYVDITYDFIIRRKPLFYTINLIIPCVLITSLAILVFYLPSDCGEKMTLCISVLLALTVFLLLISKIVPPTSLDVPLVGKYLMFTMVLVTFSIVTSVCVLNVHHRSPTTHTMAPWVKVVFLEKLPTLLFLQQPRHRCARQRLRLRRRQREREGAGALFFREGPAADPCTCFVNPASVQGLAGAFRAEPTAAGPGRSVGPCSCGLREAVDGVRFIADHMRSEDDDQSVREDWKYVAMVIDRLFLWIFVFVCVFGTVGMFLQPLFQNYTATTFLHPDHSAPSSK

Clc1ccc2cc(C[C@@H]3CCCN3)[nH]c2n1
Ki [1]: 3720 nM

Br.c1cnc2[nH]c(C3CCNC3)cc2c1 (configuration not stated)
half-life [2]: 2.23 h
Ki [1]: 10 nM

Brc1ccc2cc(C[C@H]3CCCN3)[nH]c2n1
Ki [1]: 691 nM

Brc1ccc2cc(C[C@@H]3CCCN3)[nH]c2n1
Activity [3]: inactive

Fc1ccc2cc(C[C@@H]3CCCN3)[nH]c2n1
Ki [1]: 2000 nM

COc1ccc2cc(C[C@H]3CCCN3)[nH]c2n1
Activity [3]: inactive

Fc1ccc2cc(C[C@H]3CCCN3)[nH]c2n1
Ki [1]: 316 nM

c1cnc2[nH]c(C3CCNC3)cc2c1 (configuration not stated)
Activity [4]: Active

c1cnc2[nH]c(C3CCCNC3)cc2c1 (single isomer, unassigned; (-))
Ki [1]: 2000 nM

CN[C@@H](C)C/C=C/c1cncc(OC)c1
Ki [5]: 11 nM

Clc1ccc2cc(C3CCCNC3)[nH]c2n1 (single isomer, unassigned; (+))
Ki [1]: 3460 nM

c1cnc2[nH]cc(C3CCCNC3)c2c1 (configuration not stated)
Ki [1]: 2950 nM

c1cnc2[nH]c(C[C@H]3CCCN3)cc2c1
Activity [6]: 70%
Cmax [7]: 120 ng/mL
half-life [2]: 4.43 h
Cmax [8]: 280 ng/g
bioavailability [9]: 11.3%
Kp [10]: 3.7
Activity [4]: Active
Activity [11]: 62%

Clc1ccc2cc(C[C@H]3CCCN3)[nH]c2n1
Ki [1]: 147 nM

c1cnc2[nH]c(C3CCCNC3)cc2c1 (single isomer, unassigned; (+))
Activity [3]: inactive

c1cnc2[nH]c(C3CCNC3)cc2c1 (racemic)
Ki [1]: 16 nM

Clc1ccc2c(C3CCCNC3)c[nH]c2n1 (configuration not stated)
Ki [1]: 2950 nM

c1cnc2[nH]c(C3CCNC3)cc2c1 (single isomer, unassigned; (-))
Ki [1]: 251 nM

Clc1ccc2cc(C3CCCNC3)[nH]c2n1 (racemic)
Activity [3]: inactive

Clc1ccc2cc(C3CCCNC3)[nH]c2n1 (single isomer, unassigned; (-))
Activity [3]: inactive

c1cnc2[nH]c(C[C@@H]3CCCN3)cc2c1
Ki [1]: 2750 nM

Clc1ccnc2[nH]c(C3CCCNC3)cc12 (configuration not stated)
Activity [3]: inactive

CN1CCC[C@H]1Cc1cc2cccnc2[nH]1
Ki [1]: 691 nM

CN1CCC[C@@H]1Cc1cc2cccnc2[nH]1
Ki [1]: 2510 nM

— ChEMBL document CHEMBL1141606, “7-Azaindole derivatives as potential partial nicotinic agonists” (Bioorg Med Chem Lett, 2008)
